Test results from ChEMBL document CHEMBL3232844, “Synthesis and structure activity relationships of schweinfurthin indoles” (2014).

What was measured:
Format in all cases: functional
MCF7 = experiment: Cytotoxicity against human MCF7 cells
Summary of the method: (§1)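 Tested in a 60-cell-line human tumor panel screen; the read-out is growth inhibition, reported as GI50 for each cell line.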

T47D = experiment: Cytotoxicity against human T47D cells
Summary of the method: (§2)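 Cell line run as part of the 60-cell-line screening panel; growth inhibition was reported as a GI50 for each line.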

HCC 2998 = experiment: Cytotoxicity against human HCC2998 cells; summary of the method: as §1
MDA-MB-435 = experiment: Cytotoxicity against human MDA-MB-435 cells; summary of the method: as §1
M14 = experiment: Cytotoxicity against human M14 cells; summary of the method: as §1
RXF 393 = experiment: Cytotoxicity against human RXF393 cells; summary of the method: as §1
SN12C = experiment: Cytotoxicity against human SN12C cells; summary of the method: as §1
[1] = Cytotoxicity against human UO31 cells; summary of the method: as §2
NCI-H322M = experiment: Cytotoxicity against human NCI-H322M cells; summary of the method: as §1
NCI-H460 = experiment: Cytotoxicity against human NCI-H460 cells; summary of the method: as §1
SNB-75 = experiment: Cytotoxicity against human SNB75 cells; summary of the method: as §2
SR = experiment: Cytotoxicity against human SR cells; summary of the method: as §2
KM12 = experiment: Cytotoxicity against human KM12 cells; summary of the method: as §1
SF-539 = experiment: Cytotoxicity against human SF539 cells; summary of the method: as §1
SK-MEL-2 = experiment: Cytotoxicity against human SK-MEL-2 cells; summary of the method: as §1
[2] = Cytotoxicity against human OVCAR3 cells; summary of the method: as §1
[3] = Cytotoxicity against human UACC257 cells; summary of the method: as §2
HT-29 = experiment: Cytotoxicity against human HT-29 cells; summary of the method: as §1
SK-OV-3 = experiment: Cytotoxicity against human SKOV3 cells; summary of the method: as §1
K562 = experiment: Cytotoxicity against human K562 cells; summary of the method: as §1
NCI-H226 = experiment: Cytotoxicity against human NCI-H226 cells; summary of the method: as §1
786-0 = experiment: Cytotoxicity against human 786-0 cells; summary of the method: as §1
NCI-H23 = experiment: Cytotoxicity against human NCI-H23 cells; summary of the method: as §1
[4] = Cytotoxicity against human OVCAR5 cells; summary of the method: as §1
A498 = experiment: Cytotoxicity against human A498 cells; summary of the method: as §1
BT-549 = experiment: Cytotoxicity against human BT549 cells; summary of the method: as §1
SF-268 = experiment: Cytotoxicity against human SF268 cells; summary of the method: as §1
U-251 = experiment: Cytotoxicity against human U251 cells; summary of the method: as §2
ACHN = experiment: Cytotoxicity against human ACHN cells; summary of the method: as §1
SNB-19 = experiment: Cytotoxicity against human SNB19 cells; summary of the method: as §1
HL-60(TB) = experiment: Cytotoxicity against human HL-60(TB) cells
Summary of the method: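 Tested within the NCI 60-cell-line screen, with GI50 as the read-out. Values are the average of two independent experiments. The lowest concentration tested was 10 nM.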

PC-3 = experiment: Cytotoxicity against human PC3 cells; summary of the method: as §1
MOLT-4 = experiment: Cytotoxicity against human MOLT4 cells; summary of the method: as §1
DU-145 = experiment: Cytotoxicity against human DU145 cells; summary of the method: as §1
SK-MEL-5 = experiment: Cytotoxicity against human SK-MEL-5 cells; summary of the method: as §1
SF-295 = experiment: Cytotoxicity against human SF295 cells; summary of the method: as §1
[5] = Cytotoxicity against human UACC62 cells; summary of the method: as §2
[6] = Cytotoxicity against human EKVX cells; summary of the method: as §1
[7] = Cytotoxicity against human NCI-ADR-RES cells; summary of the method: as §1
[8] = Cytotoxicity against human OVCAR8 cells; summary of the method: as §1
MDA-MB-231 = experiment: Cytotoxicity against human MDA-MB-231 cells; summary of the method: as §1
CCRF-CEM = experiment: Cytotoxicity against human CCRF-CEM cells
MDA-MB-468 = experiment: Cytotoxicity against human MDA-MB-468 cells; summary of the method: as §1
[9] = read-out: pLC50 (the source's name) (converted)

`COc1cc(/C=C/c2cc(OC)c3c(C/C=C(\C)CCC=C(C)C)c[nH]c3c2)cc2c1O[C@]1(C)CC[C@@H](O)C(C)(C)[C@H]1C2` gave a GI50 (MCF7) of 1.02 µM, an LC50 (MCF7) of 12.6 µM and a TGI (MCF7; read-out: pTGI (converted)) of 3.39 µM. The GI50 (T47D) was 7.24 µM, the CC50 (T47D; [9]) was > 100 µM and the TGI (T47D; read-out: pTGI (converted)) was 34.7 µM. The GI50 (HCC 2998) was 11.5 µM, the CC50 (HCC 2998; [9]) was 57.5 µM and the TGI (HCC 2998; read-out: pTGI (converted)) was 25.7 µM. The GI50 (MDA-MB-435) was 1.62 µM, the CC50 (MDA-MB-435; [9]) was > 100 µM and the TGI (MDA-MB-435; read-out: pTGI (converted)) was 17.4 µM. It also gave a GI50 (M14) of 1.17 µM, a CC50 (M14; [9]) of 8.51 µM and a TGI (M14; read-out: pTGI (converted)) of 3.16 µM. It also gave a GI50 (RXF 393) of 0.055 µM, an LC50 (RXF 393) of 1 µM and a TGI (RXF 393; read-out: pTGI (converted)) of 0.251 µM. It also gave a GI50 (SN12C) of 6.76 µM, an LC50 (SN12C) of 63.1 µM and a TGI (SN12C; read-out: pTGI (converted)) of 23.4 µM. For the same compound, the GI50 ([1]; UO-31) was 0.631 µM, the LC50 ([1]; UO-31) was > 100 µM and the TGI ([1]; UO-31, read-out: pTGI (converted)) was 14.1 µM. The GI50 (NCI-H322M) was 19.1 µM, the CC50 (NCI-H322M; [9]) was > 100 µM and the TGI (NCI-H322M; read-out: pTGI (converted)) was > 100 µM. The GI50 (NCI-H460) was 1.17 µM, the CC50 (NCI-H460; [9]) was 43.7 µM and the TGI (NCI-H460; read-out: pTGI (converted)) was 9.12 µM. For the same compound, the GI50 (SNB-75) was 0.145 µM, the CC50 (SNB-75; [9]) was 40.7 µM and the TGI (SNB-75; read-out: pTGI (converted)) was 0.692 µM. For the same compound, the GI50 (SR) was 0.245 µM, the CC50 (SR; [9]) was > 100 µM and the TGI (SR; read-out: pTGI (converted)) was 1.48 µM. The GI50 (KM12) was 0.562 µM, the CC50 (KM12; [9]) was 5.13 µM and the TGI (KM12; read-out: pTGI (converted)) was 1.95 µM. For the same compound, the GI50 (SF-539) was 0.148 µM, the CC50 (SF-539; [9]) was 5.37 µM and the TGI (SF-539; read-out: pTGI (converted)) was 0.871 µM. The GI50 (SK-MEL-2) was 1 µM, the CC50 (SK-MEL-2; [9]) was 63.1 µM and the TGI (SK-MEL-2; read-out: pTGI (converted)) was 9.77 µM. For the same compound, the GI50 ([2]; OVCAR-3) was 5.5 µM, the CC50 ([2]; OVCAR-3, read-out: pLC50 (the source's name) (converted)) was 47.9 µM and the TGI ([2]; OVCAR-3, read-out: pTGI (converted)) was 20 µM. The GI50 ([3]; UACC-257) was 5.75 µM, the CC50 ([3]; UACC-257, read-out: pLC50 (the source's name) (converted)) was 81.3 µM and the TGI ([3]; UACC-257, read-out: pTGI (converted)) was 25.7 µM. The GI50 (HT-29) was 0.447 µM, the CC50 (HT-29; [9]) was > 100 µM and the TGI (HT-29; read-out: pTGI (converted)) was 2.75 µM. For the same compound, the GI50 (SK-OV-3) was 1.23 µM, the LC50 (SK-OV-3) was > 100 µM and the TGI (SK-OV-3; read-out: pTGI (converted)) was 13.8 µM. For the same compound, the GI50 (K562) was 0.427 µM, the CC50 (K562; [9]) was > 100 µM and the TGI (K562; read-out: pTGI (converted)) was 3.89 µM. It also gave a GI50 (NCI-H226) of 8.32 µM, a CC50 (NCI-H226; [9]) of 61.7 µM and a TGI (NCI-H226; read-out: pTGI (converted)) of 24.5 µM. It also gave a GI50 (786-0) of 0.195 µM, an LC50 (concentration killing 50% of cells) (786-0) of 56.2 µM and a TGI (786-0; read-out: pTGI (converted)) of 1.86 µM. The GI50 (NCI-H23) was 2.34 µM, the CC50 (NCI-H23; [9]) was 66.1 µM and the TGI (NCI-H23; read-out: pTGI (converted)) was 16.6 µM. For the same compound, the GI50 ([4]; OVCAR-5) was 1.02 µM, the CC50 ([4]; OVCAR-5, read-out: pLC50 (the source's name) (converted)) was 49 µM and the TGI ([4]; OVCAR-5, read-out: pTGI (converted)) was 14.5 µM. For the same compound, the GI50 (A498) was 1.02 µM, the CC50 (A498; [9]) was 16.6 µM and the TGI (A498; read-out: pTGI (converted)) was 3.72 µM. It also gave a GI50 (BT-549) of 0.589 µM, a CC50 (BT-549; [9]) of 64.6 µM and a TGI (BT-549; read-out: pTGI (converted)) of 17.8 µM. It also gave a GI50 (SF-268) of 1.41 µM, a CC50 (SF-268; [9]) of 52.5 µM and a TGI (SF-268; read-out: pTGI (converted)) of 15.8 µM. The GI50 (U-251) was 0.759 µM, the CC50 (U-251; [9]) was 39.8 µM and the TGI (U-251; read-out: pTGI (converted)) was 12.9 µM. The GI50 (ACHN) was 0.661 µM, the LC50 (concentration killing 50% of cells) (ACHN) was 85.1 µM and the TGI (ACHN; read-out: pTGI (converted)) was 16.2 µM. The GI50 (SNB-19) was 1.7 µM, the CC50 (SNB-19; [9]) was 58.9 µM and the TGI (SNB-19; read-out: pTGI (converted)) was 13.5 µM. The GI50 (HL-60(TB)) was 0.363 µM, the CC50 (HL-60(TB); [9]) was > 100 µM and the TGI (HL-60(TB); read-out: pTGI (converted)) was 10.5 µM. For the same compound, the GI50 (PC-3) was 0.447 µM, the LC50 (PC-3) was > 100 µM and the TGI (PC-3; read-out: pTGI (converted)) was 17.8 µM. For the same compound, the GI50 (MOLT-4) was 0.251 µM, the CC50 (MOLT-4; [9]) was > 100 µM and the TGI (MOLT-4; read-out: pTGI (converted)) was 0.851 µM. It also gave a GI50 (DU-145) of 3.8 µM, an LC50 (50% lethal concentration) (DU-145) of 45.7 µM and a TGI (DU-145; read-out: pTGI (converted)) of 19.1 µM. It also gave a GI50 (SK-MEL-5) of 0.525 µM, a CC50 (SK-MEL-5; [9]) of 4.37 µM and a TGI (SK-MEL-5; read-out: pTGI (converted)) of 1.86 µM. It also gave a GI50 (SF-295; read-out: GI50) of 0.2 µM, a GI50 (SF-295; read-out: pGI50 (converted)) of 0.204 µM and a TGI (SF-295; read-out: pTGI (converted)) of 0.575 µM. For the same compound, the GI50 ([5]; UACC-62) was 0.309 µM, the CC50 ([5]; UACC-62, read-out: pLC50 (the source's name) (converted)) was 7.76 µM and the TGI ([5]; UACC-62, read-out: pTGI (converted)) was 1.48 µM. For the same compound, the GI50 [6] was 1.82 µM, the CC50 [6, 9] was > 100 µM and the TGI ([6]; read-out: pTGI (converted)) was > 100 µM. The GI50 [7] was 14.8 µM, the CC50 [7, 9] was > 100 µM and the TGI ([7]; read-out: pTGI (converted)) was > 100 µM. For the same compound, the GI50 ([8]; OVCAR-8) was 12.6 µM, the CC50 ([8]; OVCAR-8, read-out: pLC50 (the source's name) (converted)) was > 100 µM and the TGI ([8]; OVCAR-8, read-out: pTGI (converted)) was 36.3 µM. It also gave a GI50 (MDA-MB-231) of 1.41 µM, an LC50 (MDA-MB-231) of 66.1 µM and a TGI (MDA-MB-231; read-out: pTGI (converted)) of 12.9 µM. For the same compound, the GI50 (CCRF-CEM) was 0.295 µM, the CC50 (CCRF-CEM; [9]) was > 100 µM and the GI50 (MDA-MB-468) was 1.32 µM. For the same compound, the LC50 (MDA-MB-468) was 33.1 µM and the TGI (MDA-MB-468; read-out: pTGI (converted)) was 8.51 µM.
